According to ChEMBL document CHEMBL1149096 (J Med Chem, 2004):
Square brackets hold non-standard residues; d marks the D form. Peptide text beside a SMILES is read from it. NMeF = CN[C@@H](Cc1ccccc1)C(=O)O

Experiments:
[1] = molecular target: Delta-type opioid receptor (Mus musculus, UniProt P32300); test: Inhibitory concentration required for 50 percent inhibition of opioid receptor delta 1 induced contractions in mouse vas deferens (MVD) smooth muscle contraction assays; format: functional
Procedure, shortened: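 Electrically stimulated MVD (male ICR mice, 25-40 g) and GPI longitudinal muscle myenteric plexus strips (male Hartley guinea pigs, 250-500 g). Baths held 37 °C oxygenated Krebs bicarbonate (Mg-free for MVD), tension 1 g GPI / 0.5 g MVD. Stimulation 0.1 Hz, 0.4 ms pulses (2 ms MVD), supramaximal voltage. […] IC50 from two to four tissues by nonlinear least squares.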

Mu-type opioid receptor = Mu-type opioid receptor (Cavia porcellus, UniProt P97266); test: Inhibitory concentration for inhibition of Opioid receptor mu 1 induced contractions in guinea pig ileum (GPI) smooth muscle assays; format: functional, tissue-based
Procedure, shortened: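 Electrically stimulated MVD (male ICR mice, 25-40 g) and GPI longitudinal muscle myenteric plexus strips (male Hartley guinea pigs, 250-500 g). Baths held 37 °C oxygenated Krebs bicarbonate (Mg-free for MVD), tension 1 g GPI / 0.5 g MVD. Stimulation 0.1 Hz, 0.4 ms pulses (2 ms MVD), supramaximal voltage. IC50 from two to four tissues by nonlinear least squares.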

[2] = molecular target: Delta-type opioid receptor (Mus musculus) (UniProt P32300); settings: Vas deferens; filed as agonist
[3] = molecular target: Mu-type opioid receptor (Cavia porcellus) (UniProt P97266); settings: Ileum, filed as agonist
Sequence of Mu-type opioid receptor (Cavia porcellus) (P97266 whole entry): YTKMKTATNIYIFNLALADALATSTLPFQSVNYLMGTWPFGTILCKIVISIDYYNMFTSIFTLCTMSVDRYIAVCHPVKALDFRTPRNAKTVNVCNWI

Sequence of Delta-type opioid receptor (P32300 whole entry): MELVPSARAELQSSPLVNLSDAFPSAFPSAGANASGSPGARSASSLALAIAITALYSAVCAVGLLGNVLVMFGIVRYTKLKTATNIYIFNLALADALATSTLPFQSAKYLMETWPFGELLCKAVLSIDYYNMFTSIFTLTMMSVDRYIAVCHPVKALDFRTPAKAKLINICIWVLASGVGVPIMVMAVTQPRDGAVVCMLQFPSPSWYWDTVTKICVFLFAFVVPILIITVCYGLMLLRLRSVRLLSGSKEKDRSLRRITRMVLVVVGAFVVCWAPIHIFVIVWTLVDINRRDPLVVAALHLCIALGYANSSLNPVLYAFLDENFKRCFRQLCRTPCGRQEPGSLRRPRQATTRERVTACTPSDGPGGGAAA
Sequence of Delta-type opioid receptor (Mus musculus) (P32300 whole entry): as above
Sequence of Mu-type opioid receptor (P97266 whole entry): as the sequence (P97266 whole entry) above

In the case of CN(C(=O)[C@@H]1CCCN1C(=O)[C@@H](N)Cc1ccc(O)cc1)[C@@H](Cc1ccccc1)C(=O)N1CCC[C@@H]1C(N)=O (H-YP[NMeF][dP]-NH2), the IC50 [1] is reported as 0.243 µM, the IC50 (Mu-type opioid receptor) is reported as 0.0594 µM and the Ke [2] is reported as “Agonist”. For the same molecule, the Ke [3] was “Agonist”.
